Measured values as given in ChEMBL document CHEMBL4402547, “Synthesis and Pharmacological Characterization of Conformationally Restricted Retigabine Analogues as Novel Neuronal Kv7 Channel Activators” (J Med Chem, 2020).

Key:
[1] = biological target: CYP450 (phase 1 metabolism) (Homo sapiens, UniProt P04798+P05177+P05181+P08684+P10632+P10635+P11509+P11712+P13584+P20813+P20815+P20853+P24462+P24903+P33260+P33261+P51589+P78329+P98187+Q02928+Q08477+Q16678+Q16696+Q5TCH4+Q6VVX0+Q7Z449+Q8TAV3+Q96SQ9+Q9HB55); assay: Drug metabolism in human liver S9 fractions assessed as CYP450-mediated phase 1 metabolism at 1 mM preincubated for 5 mins followed by NADPH addition and measured after 60 mins by RP-UHPLC-DAD analysis relative to control; assay type: ADME, subcellular; settings: read-out: Drug metabolism
Summary of the method: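 Drug (1 mM stock, 2 μL) incubated with pooled human liver S9 fraction in 100 mM phosphate buffer pH 7.4. After 5 min preincubation, NADPH added and mixture kept 60 min at 37°C. Stopped with ice-cold methanol, centrifuged, supernatant analysed by RP-UHPLC-DAD. % turnover = 100 − (60 min/0 min concentration × 100). Controls: no-NADPH, and testosterone, 7-hydroxycoumarin, p-aminobenzoic acid.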

[2] = biological target: T1, Potassium voltage-gated channel subfamily KQT member 5 (Homo sapiens, UniProt Q9NR82); assay: Activation of human Kv7.5 expressed in CHO cells assessed as increase in channel current amplitude by whole cell patch clamp electrophysiology assay; assay type: cell-based
[3] = biological target: T2, Potassium voltage-gated channel subfamily KQT member 4 (Homo sapiens, UniProt P56696); assay: Activation of human Kv7.4 expressed in CHO cells assessed as delta V at 10 uM by whole cell patch clamp electrophysiology assay; assay type: cell-based
T2 sequence (P56696 whole entry): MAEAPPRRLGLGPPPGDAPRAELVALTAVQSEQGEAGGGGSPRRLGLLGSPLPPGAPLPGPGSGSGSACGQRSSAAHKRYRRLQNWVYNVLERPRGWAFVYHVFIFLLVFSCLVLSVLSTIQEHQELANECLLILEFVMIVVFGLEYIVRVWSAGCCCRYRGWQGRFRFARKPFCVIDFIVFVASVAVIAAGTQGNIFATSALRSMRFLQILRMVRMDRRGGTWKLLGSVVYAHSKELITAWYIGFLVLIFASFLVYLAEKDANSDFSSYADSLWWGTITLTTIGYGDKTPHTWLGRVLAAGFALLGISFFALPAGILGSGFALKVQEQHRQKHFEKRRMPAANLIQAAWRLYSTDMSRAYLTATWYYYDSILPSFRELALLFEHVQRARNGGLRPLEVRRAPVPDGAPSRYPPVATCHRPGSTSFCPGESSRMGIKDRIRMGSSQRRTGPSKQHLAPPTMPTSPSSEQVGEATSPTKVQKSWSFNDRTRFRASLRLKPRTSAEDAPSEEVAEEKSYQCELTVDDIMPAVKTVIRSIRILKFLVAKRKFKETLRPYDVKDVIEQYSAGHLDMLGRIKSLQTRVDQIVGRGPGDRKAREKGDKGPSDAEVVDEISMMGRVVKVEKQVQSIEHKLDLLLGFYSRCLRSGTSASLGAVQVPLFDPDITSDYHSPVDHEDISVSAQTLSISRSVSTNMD

[4] = biological target: T1, Potassium voltage-gated channel subfamily KQT member 5; assay: Activation of human Kv7.5 expressed in CHO cells assessed as delta V at 10 uM by whole cell patch clamp electrophysiology assay; assay type: cell-based
[5] = Photostability of compound in pH 7.4 buffer assessed as compound degradation at 100 ug/ml incubated for 2 hrs under natural solar light-irradiation by HPLC analysis relative to control
Summary of the method: (§1)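 DMSO solutions diluted in pH 7.4 buffer, held in 1 cm quartz cells and exposed to natural daylight. Light-shielded controls kept at 37°C in foil. Aliquots drawn at set intervals and parent compound loss measured by UHPLC: C18 column, 0.1% TFA water/acetonitrile gradient, 45°C, detection at 254 nm.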

[6] = Hydrophobicity of compound assessed as self aggregating property by measuring decrease in ratio between fluorescence intensity peaks at 372 nm to 383 nm at 0.7 to 100 uM by pyrene based fluorescence spectroscopic method; assay type: physicochemical
Summary of the method: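 DMSO stocks diluted in 0.9% NaCl to 0.7–100 μM, residual DMSO <0.1%. Pyrene used as probe, excited at 334 nm; emission recorded 200–700 nm, ten scans summed, at 25°C. Ratio of peak I (372 nm) to peak III (383 nm) intensity plotted against concentration.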

[7] = biological target: Potassium voltage-gated channel subfamily KQT member 2 (Homo sapiens, UniProt O43526); assay: Activation of human Kv7.2 expressed in CHO cells assessed as delta V at 10 uM by whole cell patch clamp electrophysiology assay; assay type: cell-based
Summary of the method: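 Human Kv7.2 transiently expressed in CHO cells; whole-cell recordings at room temperature (20–22°C), pH 7.4 extracellular solution. 3-s ramps from −80 to +20 mV with 0.01–10 μM drug. ΔV taken as shift of the potential where current reaches 20% of peak, drug vs control, plotted against log concentration. Four-parameter logistic fit gives EC50; mean ± SD of ≥3 experiments.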

[8] = Photostability of compound in pH 7.4 buffer assessed as compound degradation at 100 ug/ml incubated for 6 hrs under natural solar light-irradiation by HPLC analysis relative to control; summary of the method: as §1

T1 sequence (Q9NR82 whole entry): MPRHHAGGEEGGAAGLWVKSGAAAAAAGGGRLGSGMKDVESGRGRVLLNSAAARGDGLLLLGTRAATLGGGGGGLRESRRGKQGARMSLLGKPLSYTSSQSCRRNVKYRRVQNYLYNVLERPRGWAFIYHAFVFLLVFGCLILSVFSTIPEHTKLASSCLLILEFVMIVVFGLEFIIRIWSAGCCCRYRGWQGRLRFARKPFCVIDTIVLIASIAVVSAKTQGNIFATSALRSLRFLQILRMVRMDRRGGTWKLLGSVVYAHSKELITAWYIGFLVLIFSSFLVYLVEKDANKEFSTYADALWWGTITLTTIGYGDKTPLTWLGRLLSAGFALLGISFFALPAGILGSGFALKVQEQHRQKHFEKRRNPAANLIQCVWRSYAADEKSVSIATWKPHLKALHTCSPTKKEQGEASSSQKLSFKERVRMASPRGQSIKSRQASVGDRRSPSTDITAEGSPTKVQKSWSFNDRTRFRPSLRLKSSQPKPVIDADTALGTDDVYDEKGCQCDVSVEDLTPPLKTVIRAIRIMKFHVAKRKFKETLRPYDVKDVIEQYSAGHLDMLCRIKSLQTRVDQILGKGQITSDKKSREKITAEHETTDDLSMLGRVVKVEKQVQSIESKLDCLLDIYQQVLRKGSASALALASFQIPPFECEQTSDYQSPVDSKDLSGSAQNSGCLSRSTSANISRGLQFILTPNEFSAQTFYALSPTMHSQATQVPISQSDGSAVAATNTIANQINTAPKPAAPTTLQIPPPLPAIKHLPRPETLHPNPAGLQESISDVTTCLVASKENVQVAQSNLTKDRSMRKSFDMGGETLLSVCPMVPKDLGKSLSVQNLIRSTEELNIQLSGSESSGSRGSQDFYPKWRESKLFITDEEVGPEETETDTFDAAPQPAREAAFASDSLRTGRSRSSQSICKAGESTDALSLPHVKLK
Potassium voltage-gated channel subfamily KQT member 2, sequence (O43526 whole entry): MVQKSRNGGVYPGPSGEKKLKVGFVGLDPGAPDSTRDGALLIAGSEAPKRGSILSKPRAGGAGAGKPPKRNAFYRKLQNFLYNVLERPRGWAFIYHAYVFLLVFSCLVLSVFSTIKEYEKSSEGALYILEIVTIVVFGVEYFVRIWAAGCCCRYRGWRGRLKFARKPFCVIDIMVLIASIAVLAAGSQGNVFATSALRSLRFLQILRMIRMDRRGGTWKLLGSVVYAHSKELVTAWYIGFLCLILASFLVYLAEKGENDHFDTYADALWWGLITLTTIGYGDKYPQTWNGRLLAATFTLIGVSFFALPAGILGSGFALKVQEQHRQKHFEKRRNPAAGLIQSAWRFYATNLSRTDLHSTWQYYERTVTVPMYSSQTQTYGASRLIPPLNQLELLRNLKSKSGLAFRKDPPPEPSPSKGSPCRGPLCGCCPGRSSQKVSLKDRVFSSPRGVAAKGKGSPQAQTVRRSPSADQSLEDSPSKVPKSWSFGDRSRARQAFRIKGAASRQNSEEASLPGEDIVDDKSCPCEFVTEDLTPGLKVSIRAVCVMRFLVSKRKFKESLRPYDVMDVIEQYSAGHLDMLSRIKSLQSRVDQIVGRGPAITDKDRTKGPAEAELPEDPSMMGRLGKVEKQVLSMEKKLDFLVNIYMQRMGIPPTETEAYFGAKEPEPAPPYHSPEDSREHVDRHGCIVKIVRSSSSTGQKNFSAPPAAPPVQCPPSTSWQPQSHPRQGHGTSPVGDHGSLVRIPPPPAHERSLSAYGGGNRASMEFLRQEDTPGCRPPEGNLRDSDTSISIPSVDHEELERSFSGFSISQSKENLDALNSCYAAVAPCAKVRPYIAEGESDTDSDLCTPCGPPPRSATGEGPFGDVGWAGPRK

Structure (SMILES)	metabolised at 1 h, 1000 µM [1]	EC50 [2]	Activity [3]	Activity [4]	Drug degradation [5]	Activity [6]	Activity [7]	Drug degradation [8]
CCCCCCC(=O)Nc1ccc2c(ccn2Cc2ccc(C(F)(F)F)cc2)c1	48.7%	1070 nM	-32.85 mV	-25.6 mV	1.36%	Active	-29.5 mV	9.15%
CCOC(=O)Nc1ccc(NCc2ccc(F)cc2)cc1N [EZOGABINE]	3.11%	800 nM	-15.19 mV	-21.95 mV	9.65%	Not Active	-25.4 mV	43.5 to 47.3%
CC(C)(C)CC(=O)Nc1ccc2c(ccn2Cc2ccc(C(F)(F)F)cc2)c1	17.3%	350 nM	-24.43 mV	-19.7 mV	0.96%	Active	-30 mV	8.45%
